According to ChEMBL document CHEMBL2390926, “Identification of novel FLT3 kinase inhibitors” (Eur J Med Chem, 2013):
The source made the active and inactive calls.

How the values were obtained:
BaF3 = assay: Cytotoxicity against mouse BA/F3 cells transfected with […] at 1 uM after 24 hrs by plate reader analysis; assay type: functional, cell-based
[1] = target: Tyrosine-protein kinase SYK (Homo sapiens) (UniProt P43405); assay: Inhibition of SYK (unknown origin) transfected in mouse Ba/F3 cells at 5 uM after 24 hrs; assay type: cell-based; conditions: BaF3
[2] = target: Proto-oncogene tyrosine-protein kinase Src (Homo sapiens) (UniProt P12931); assay: Inhibition of SRC (unknown origin) transfected in mouse Ba/F3 cells at 5 uM after 24 hrs; assay type: cell-based; conditions: BaF3
Sequence of Proto-oncogene tyrosine-protein kinase Src (Homo sapiens) (P12931 2-536 limits assumed): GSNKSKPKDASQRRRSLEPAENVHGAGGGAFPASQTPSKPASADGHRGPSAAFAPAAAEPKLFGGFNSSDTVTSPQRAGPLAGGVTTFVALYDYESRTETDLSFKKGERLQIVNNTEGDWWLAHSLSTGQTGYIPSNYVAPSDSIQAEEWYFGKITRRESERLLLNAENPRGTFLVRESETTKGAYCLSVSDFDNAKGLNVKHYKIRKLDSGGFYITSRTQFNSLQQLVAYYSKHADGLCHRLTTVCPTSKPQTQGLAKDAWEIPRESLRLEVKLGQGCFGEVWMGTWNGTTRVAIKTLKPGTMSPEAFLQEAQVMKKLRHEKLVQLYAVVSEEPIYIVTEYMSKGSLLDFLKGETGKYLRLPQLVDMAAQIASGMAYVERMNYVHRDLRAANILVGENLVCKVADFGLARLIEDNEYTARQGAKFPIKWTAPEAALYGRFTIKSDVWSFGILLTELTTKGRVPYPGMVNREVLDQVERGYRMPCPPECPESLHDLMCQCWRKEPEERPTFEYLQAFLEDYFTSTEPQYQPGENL

[3] = target: Proto-oncogene tyrosine-protein kinase ROS (Homo sapiens) (UniProt P08922); assay: Inhibition of ROS1 (unknown origin) transfected in mouse Ba/F3 cells at 5 uM after 24 hrs; assay type: cell-based; conditions: BaF3
[4] = target: NT-3 growth factor receptor (Homo sapiens) (UniProt Q16288); assay: Inhibition of NTRK3 (unknown origin) transfected in mouse Ba/F3 cells at 5 uM after 24 hrs; assay type: cell-based; conditions: BaF3
Sequence of NT-3 growth factor receptor (Homo sapiens) (Q16288 32-839 limits assumed): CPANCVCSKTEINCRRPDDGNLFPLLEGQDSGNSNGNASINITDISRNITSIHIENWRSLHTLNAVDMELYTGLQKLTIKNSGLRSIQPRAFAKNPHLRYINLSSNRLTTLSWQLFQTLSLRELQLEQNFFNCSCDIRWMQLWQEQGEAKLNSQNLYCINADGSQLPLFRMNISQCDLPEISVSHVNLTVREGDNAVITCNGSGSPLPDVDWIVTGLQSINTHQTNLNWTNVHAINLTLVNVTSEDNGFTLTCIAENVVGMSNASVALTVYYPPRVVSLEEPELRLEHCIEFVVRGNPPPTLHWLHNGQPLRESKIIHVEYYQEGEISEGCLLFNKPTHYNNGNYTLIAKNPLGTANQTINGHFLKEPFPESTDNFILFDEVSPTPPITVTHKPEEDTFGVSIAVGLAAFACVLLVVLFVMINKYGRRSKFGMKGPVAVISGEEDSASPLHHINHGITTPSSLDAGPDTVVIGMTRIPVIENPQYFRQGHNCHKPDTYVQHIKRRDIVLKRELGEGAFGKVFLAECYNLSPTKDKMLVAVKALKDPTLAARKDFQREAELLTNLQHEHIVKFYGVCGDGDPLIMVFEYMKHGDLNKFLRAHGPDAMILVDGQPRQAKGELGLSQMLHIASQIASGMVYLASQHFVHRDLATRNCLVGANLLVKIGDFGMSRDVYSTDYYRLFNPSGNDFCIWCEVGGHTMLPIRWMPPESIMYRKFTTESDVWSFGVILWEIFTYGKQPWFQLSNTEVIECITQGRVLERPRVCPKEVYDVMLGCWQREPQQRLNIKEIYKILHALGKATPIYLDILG

[5] = target: T1, Tyrosine-protein kinase Mer (Homo sapiens) (UniProt Q12866); assay: Inhibition of MERTK (unknown origin) transfected in mouse Ba/F3 cells at 5 uM after 24 hrs; assay type: cell-based; conditions: BaF3
T1 sequence (whole entry): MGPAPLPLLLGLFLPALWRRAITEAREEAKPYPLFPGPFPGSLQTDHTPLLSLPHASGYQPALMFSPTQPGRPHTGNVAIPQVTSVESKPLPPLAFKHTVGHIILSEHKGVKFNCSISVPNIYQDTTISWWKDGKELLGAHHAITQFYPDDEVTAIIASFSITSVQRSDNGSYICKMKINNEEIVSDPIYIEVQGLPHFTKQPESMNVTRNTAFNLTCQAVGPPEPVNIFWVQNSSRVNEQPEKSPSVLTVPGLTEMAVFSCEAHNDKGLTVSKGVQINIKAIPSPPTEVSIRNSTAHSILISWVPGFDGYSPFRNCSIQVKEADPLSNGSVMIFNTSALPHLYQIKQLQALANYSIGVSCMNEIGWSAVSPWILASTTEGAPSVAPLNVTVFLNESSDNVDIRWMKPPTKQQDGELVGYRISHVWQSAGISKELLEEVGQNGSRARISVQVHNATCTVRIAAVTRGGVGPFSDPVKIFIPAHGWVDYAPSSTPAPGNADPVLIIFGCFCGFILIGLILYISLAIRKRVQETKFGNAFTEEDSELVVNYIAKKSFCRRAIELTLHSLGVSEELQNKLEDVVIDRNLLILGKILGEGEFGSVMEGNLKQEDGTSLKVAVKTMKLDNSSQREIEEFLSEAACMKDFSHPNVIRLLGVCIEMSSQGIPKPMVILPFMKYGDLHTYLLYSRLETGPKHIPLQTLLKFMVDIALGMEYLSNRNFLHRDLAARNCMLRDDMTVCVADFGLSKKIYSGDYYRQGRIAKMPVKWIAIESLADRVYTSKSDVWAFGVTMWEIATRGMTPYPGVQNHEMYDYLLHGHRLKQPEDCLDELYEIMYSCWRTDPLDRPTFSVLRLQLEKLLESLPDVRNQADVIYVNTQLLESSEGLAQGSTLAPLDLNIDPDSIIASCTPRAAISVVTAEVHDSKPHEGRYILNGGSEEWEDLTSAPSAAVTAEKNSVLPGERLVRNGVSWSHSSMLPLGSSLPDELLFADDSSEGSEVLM

[6] = target: Leukocyte tyrosine kinase receptor (Homo sapiens) (UniProt P29376); assay: Inhibition of LTK (unknown origin) transfected in mouse Ba/F3 cells at 5 uM after 24 hrs; assay type: cell-based; conditions: BaF3
[7] = target: Insulin-like growth factor 1 receptor (Homo sapiens) (UniProt P08069); assay: Inhibition of IGF1R (unknown origin) transfected in mouse Ba/F3 cells at 5 uM after 24 hrs; assay type: cell-based; conditions: BaF3
Sequence of Insulin-like growth factor 1 receptor (Homo sapiens) (P08069 31-736 limits assumed): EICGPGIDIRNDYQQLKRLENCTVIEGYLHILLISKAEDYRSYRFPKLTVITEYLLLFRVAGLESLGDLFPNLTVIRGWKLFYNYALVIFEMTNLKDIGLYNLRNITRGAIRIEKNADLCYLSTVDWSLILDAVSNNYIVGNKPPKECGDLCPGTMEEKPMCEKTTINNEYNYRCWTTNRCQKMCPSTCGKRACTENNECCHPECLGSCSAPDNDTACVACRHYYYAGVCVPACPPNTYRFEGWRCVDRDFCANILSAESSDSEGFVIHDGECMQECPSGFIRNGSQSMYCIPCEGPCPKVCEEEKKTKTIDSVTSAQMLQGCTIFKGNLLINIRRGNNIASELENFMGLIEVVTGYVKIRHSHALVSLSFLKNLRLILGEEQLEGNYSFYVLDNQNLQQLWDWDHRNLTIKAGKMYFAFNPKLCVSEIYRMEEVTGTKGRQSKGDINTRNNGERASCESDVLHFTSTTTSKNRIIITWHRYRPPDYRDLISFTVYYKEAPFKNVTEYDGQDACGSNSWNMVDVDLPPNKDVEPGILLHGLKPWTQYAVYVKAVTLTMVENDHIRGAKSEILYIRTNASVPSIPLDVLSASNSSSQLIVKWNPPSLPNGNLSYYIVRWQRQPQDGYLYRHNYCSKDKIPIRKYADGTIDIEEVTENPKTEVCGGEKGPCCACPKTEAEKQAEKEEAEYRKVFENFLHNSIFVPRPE
Sequence of Insulin-like growth factor 1 receptor (Homo sapiens) (P08069 741-1367 limits assumed): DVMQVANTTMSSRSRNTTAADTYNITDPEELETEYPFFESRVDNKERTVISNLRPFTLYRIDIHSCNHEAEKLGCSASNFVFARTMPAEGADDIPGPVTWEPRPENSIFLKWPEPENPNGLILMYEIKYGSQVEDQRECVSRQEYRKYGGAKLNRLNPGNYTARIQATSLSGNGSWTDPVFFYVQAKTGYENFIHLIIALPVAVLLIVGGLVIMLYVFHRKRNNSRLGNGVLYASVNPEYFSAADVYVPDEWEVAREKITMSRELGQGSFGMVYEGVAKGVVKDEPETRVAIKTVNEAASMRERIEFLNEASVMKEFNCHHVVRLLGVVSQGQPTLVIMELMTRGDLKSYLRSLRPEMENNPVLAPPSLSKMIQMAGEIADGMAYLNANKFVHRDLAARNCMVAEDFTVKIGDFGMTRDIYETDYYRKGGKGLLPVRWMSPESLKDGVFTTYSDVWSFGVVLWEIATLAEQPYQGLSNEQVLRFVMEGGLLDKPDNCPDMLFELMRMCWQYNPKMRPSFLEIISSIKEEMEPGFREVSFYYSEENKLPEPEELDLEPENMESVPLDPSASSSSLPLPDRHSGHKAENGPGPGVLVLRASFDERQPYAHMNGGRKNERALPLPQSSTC
Procedure, shortened: (§1)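 Kinase specificity panel: each Ba/F3 line transformed with one of 24 tyrosine kinases depends on that kinase to grow. Cells were given compound at 1 or 5 µM for 24 h, with DMSO as comparator. Percentage growth was read by ATP-lite luminescence and reported as mean ± SEM.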

[8] = target: Vascular endothelial growth factor receptor 3 (Homo sapiens) (UniProt P35916); assay: Inhibition of FLT4 (unknown origin) transfected in mouse Ba/F3 cells at 5 uM after 24 hrs; assay type: cell-based; conditions: BaF3; procedure, shortened: as §1
Sequence of Vascular endothelial growth factor receptor 3 (Homo sapiens) (P35916 whole entry): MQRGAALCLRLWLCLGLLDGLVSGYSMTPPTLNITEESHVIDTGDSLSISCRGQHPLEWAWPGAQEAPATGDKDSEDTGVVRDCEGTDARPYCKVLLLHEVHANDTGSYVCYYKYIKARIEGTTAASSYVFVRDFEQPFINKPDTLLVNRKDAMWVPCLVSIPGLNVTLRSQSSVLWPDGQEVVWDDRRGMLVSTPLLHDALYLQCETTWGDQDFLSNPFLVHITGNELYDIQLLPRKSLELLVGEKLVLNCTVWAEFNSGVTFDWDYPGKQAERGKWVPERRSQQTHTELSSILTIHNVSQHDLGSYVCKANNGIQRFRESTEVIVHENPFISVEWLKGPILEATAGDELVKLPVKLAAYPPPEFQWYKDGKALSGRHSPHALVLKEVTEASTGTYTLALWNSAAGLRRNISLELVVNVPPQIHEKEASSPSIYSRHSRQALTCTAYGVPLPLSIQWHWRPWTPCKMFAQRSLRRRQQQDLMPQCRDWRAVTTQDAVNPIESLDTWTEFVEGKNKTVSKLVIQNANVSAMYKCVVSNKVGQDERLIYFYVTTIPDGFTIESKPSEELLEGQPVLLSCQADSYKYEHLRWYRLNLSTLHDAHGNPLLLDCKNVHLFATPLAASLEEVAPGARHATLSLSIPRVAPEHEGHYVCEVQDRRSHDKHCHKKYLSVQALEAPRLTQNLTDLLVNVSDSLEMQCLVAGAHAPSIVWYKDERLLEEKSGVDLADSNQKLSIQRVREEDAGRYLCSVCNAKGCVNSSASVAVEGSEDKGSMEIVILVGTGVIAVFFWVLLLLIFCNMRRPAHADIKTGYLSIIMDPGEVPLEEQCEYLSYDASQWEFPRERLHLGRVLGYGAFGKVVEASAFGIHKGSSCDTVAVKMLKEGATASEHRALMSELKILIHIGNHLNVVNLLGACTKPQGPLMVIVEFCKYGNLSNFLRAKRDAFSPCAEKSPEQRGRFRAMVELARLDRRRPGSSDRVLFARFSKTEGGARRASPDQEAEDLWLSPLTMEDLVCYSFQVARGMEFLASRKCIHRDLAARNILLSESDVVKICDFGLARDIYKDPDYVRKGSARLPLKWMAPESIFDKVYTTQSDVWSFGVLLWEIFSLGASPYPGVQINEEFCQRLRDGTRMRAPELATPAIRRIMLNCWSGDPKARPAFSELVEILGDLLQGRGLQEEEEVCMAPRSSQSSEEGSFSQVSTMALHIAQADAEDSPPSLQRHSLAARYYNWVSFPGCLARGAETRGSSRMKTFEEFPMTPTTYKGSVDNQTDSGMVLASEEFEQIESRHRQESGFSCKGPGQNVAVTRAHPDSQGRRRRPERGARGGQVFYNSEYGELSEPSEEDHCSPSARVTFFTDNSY

[9] = target: Ephrin type-A receptor 7 (Homo sapiens) (UniProt Q15375); assay: Inhibition of EPHA7 (unknown origin) transfected in mouse Ba/F3 cells at 5 uM after 24 hrs; assay type: cell-based; conditions: BaF3; procedure, shortened: as §1
[10] = target: Ephrin type-A receptor 5 (Homo sapiens) (UniProt P54756); assay: Inhibition of EPHA5 (unknown origin) transfected in mouse Ba/F3 cells at 5 uM after 24 hrs; assay type: cell-based; conditions: BaF3; procedure, shortened: as §1
Sequence of Ephrin type-A receptor 5 (Homo sapiens) (P54756 whole entry): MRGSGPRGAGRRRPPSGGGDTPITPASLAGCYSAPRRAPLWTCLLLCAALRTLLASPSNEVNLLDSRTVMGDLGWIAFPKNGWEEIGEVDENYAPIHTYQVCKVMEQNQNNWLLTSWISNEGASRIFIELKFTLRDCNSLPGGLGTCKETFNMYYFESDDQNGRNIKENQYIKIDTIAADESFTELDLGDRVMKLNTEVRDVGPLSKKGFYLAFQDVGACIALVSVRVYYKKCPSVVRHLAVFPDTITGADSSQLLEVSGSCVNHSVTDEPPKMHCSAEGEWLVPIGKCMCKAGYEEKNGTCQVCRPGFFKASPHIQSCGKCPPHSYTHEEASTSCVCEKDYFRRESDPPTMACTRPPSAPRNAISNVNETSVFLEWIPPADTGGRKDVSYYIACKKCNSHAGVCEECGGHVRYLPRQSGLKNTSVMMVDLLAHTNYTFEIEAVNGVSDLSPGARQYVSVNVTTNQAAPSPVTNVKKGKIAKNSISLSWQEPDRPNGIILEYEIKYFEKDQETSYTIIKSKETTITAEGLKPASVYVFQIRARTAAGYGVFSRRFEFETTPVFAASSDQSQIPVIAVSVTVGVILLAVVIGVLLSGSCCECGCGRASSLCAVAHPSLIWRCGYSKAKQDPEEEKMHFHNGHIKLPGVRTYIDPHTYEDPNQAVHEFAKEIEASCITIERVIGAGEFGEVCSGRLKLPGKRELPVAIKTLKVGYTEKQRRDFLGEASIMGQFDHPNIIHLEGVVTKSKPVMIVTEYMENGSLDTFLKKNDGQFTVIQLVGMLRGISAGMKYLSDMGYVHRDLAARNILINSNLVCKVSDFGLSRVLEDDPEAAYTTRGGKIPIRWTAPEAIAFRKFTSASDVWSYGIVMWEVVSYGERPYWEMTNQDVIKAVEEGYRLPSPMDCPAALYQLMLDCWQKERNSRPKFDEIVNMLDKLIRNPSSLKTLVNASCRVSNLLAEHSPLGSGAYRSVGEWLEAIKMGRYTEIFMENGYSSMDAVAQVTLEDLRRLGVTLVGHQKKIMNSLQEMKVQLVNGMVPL

[11] = target: T2, Ephrin type-A receptor 1 (Homo sapiens) (UniProt P21709); assay: Inhibition of EPHA1 (unknown origin) transfected in mouse Ba/F3 cells at 5 uM after 24 hrs; assay type: cell-based; conditions: BaF3; procedure, shortened: as §1
T2 sequence (whole entry): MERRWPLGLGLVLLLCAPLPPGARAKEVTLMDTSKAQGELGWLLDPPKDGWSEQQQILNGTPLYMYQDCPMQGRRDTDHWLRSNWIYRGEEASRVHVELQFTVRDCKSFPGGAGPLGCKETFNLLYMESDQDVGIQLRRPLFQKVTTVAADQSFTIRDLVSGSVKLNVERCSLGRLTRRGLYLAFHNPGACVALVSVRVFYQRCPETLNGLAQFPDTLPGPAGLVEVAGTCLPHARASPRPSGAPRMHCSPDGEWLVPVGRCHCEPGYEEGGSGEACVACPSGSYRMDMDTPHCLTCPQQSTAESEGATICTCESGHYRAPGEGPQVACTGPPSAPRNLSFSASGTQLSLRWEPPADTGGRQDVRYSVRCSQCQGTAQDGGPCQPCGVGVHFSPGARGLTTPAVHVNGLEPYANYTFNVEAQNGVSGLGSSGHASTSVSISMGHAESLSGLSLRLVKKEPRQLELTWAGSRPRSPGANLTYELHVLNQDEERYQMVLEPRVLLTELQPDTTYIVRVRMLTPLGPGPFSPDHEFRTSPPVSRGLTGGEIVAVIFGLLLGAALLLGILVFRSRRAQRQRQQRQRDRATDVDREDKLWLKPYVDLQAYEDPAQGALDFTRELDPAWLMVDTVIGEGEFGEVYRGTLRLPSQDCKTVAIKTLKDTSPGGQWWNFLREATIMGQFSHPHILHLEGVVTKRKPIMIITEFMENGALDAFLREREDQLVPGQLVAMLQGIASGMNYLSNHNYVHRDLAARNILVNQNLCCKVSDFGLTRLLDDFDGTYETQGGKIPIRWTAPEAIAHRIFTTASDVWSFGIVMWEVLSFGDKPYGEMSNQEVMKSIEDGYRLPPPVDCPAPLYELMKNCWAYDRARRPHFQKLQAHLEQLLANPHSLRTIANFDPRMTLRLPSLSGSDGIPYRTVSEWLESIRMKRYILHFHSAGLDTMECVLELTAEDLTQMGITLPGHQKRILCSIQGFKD

COc1ccc(C(=O)Nc2cc(-c3ccccc3)[nH]n2)cc1
active: Activity (BaF3)

Fc1ccc(-c2n[nH]cc2-c2ccncc2)cc1Cl
active: inhibition [2] | inhibition [3] | inhibition [10]
inactive: inhibition [1] | inhibition [4] | inhibition [5] | inhibition [6] | inhibition [7] | inhibition [8] | inhibition [9] | inhibition [11]

Cc1ccc(-n2cnc3cc(Nc4nnc(C)c5ccccc45)ccc32)cc1
active: Activity (BaF3)
inactive: inhibition [1] | inhibition [2] | inhibition [3] | inhibition [4] | inhibition [5] | inhibition [6] | inhibition [7] | inhibition [8] | inhibition [9] | inhibition [10] | inhibition [11]
